Experimental data reported in ChEMBL document CHEMBL4007421, “Discovery and Preclinical Characterization of 3-((4-(4-Chlorophenyl)-7-fluoroquinoline-3-yl)sulfonyl)benzonitrile, a Novel Non-acetylenic Metabotropic Glutamate Receptor 5 (mGluR5) Negative Allosteric Modulator for Psychiatric Indications” (J Med Chem, 2017).

Columns and labels:
Liver [1] = assay: Intrinsic clearance in human liver microsomes at 2.5 uM assessed per gram of liver; type: ADME, microsome
Liver [2] = assay: Intrinsic clearance in rat liver microsomes at 2.5 uM assessed per gram of liver; type: ADME, microsome
[3] = molecular target: Metabotropic glutamate receptor 5 (Rattus norvegicus) (UniProt P31424); assay: Displacement of [3H]M-MPEP from rat mGluR5 expressed in rat cerebrocortical membrane at 1 uM after 60 mins relative to control; type: cell membranes
[4] = Plasma concentration in ip dosed Wistar rat at anxiolytic MED administered as suspension after 75 mins during Vogel punished drinking conflict test; type: ADME, organism-based
[5] = molecular target: Metabotropic glutamate receptor 5 (Homo sapiens, UniProt P41594); assay: Negative allosteric modulation of human mGluR5a expressed in CHO cells assessed as reduction in DHPG-induced cytosolic Ca2+ influx after 10 to 20 mins by fluo-4/AM-dye based fluorometric analysis; type: functional, cell-based
Rattus norvegicus [6] = assay: Anxiolytic activity in ip dosed Wistar rat assessed as increase in water drinking time during punished period administered as suspension by Vogel punished drinking conflict test; type: functional; conditions: read-out: MED
Summary of the method: (§1)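 Vogel punished-drinking test in rats, single i.p. or p.o. dose as suspension in 5% Tween 80; plasma sampled ~45 min after i.p. or ~75 min after p.o. dosing.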

Rattus norvegicus [7] = assay: Anxiolytic activity in po dosed Wistar rat assessed as increase in water drinking time during punished period administered as suspension by Vogel punished drinking conflict test; type: functional; conditions: read-out: MED; summary of the method: as §1
[8] = molecular target: Metabotropic glutamate receptor 5 (Rattus norvegicus, UniProt P31424); assay: Displacement of [3H]M-MPEP from mGluR5 in Sprague-Dawley rat cerebrocortical membranes after 60 mins
Rattus norvegicus [9] = assay: Anxiolytic activity in po dosed Wistar rat assessed as reduction in ultrasonic vocalization; type: functional
Rattus norvegicus [10] = assay: Toxicity in po dosed Harlan-Wistar rat assessed as decrease in spontaneous locomotor activity photocell-based activity monitor test; type: organism-based; conditions: in vivo
Summary of the method: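 Male Wistar rats were given 0, 10, 30 or 50 mg/kg p.o. Spontaneous locomotor activity (ambulatory movement) was recorded in a photocell-based activity monitor.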

Rattus norvegicus [11] = assay: Anxiolytic activity in po dosed Wistar rat assessed as reduction in freezing behavior by contextual fearing test; type: functional; conditions: read-out: MED
[12] = Plasma concentration in ip dosed Wistar rat at anxiolytic MED administered as suspension after 45 mins during Vogel punished drinking conflict test; type: ADME, organism-based
Summary of the method: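 Vehicle was a suspension containing 5% Tween 80, given i.p. at the Vogel minimum effective dose. Plasma was sampled about 45 min after dosing, right after the Vogel punished drinking test.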

Plasma [13] = assay: Plasma concentration in Wistar rat at 30 mg/kg, po administered as single dose; type: ADME, organism-based; conditions: in vivo
Rattus norvegicus [14] = assay: Effect on spatial learning performance in po dosed Wistar rat measured as escape latency dosed 1 hr prior to first daily trial by Morris water maze test; type: ADME, organism-based; conditions: in vivo
Summary of the method: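 Morris water maze with male Harlan-Wistar rats (190–220 g): three trials a day for 4 days, hidden 10 cm platform, video tracking; 30 mg/kg p.o. in Type IV lipid formulation 1 h before first daily trial; plasma taken after last Day 4 trial; 7–17 rats/group.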

Rattus norvegicus [15] = assay: Therapeutic index, ratio of plasma concentration causing effect on spatial learning performance in po dosed Wistar rat by Morris water maze test to plasma concentration causing anxiolytic activity in Wistar rat by Vogel punished drinking conflict test
Summary of the method: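 Index is the plasma level in rats at 30 mg/kg p.o. in the Morris water maze (sampled after the last trial on Day 4) divided by the plasma level at the Vogel minimum effective dose. Vogel plasma was sampled right after the test.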

Rattus norvegicus [16] = assay: Therapeutic index, ratio of MED for effect on spatial learning performance in po dosed Wistar rat by Morris water maze test to MED for anxiolytic activity in Wistar rat by Vogel punished drinking conflict test
Summary of the method: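 Index is the Morris water maze minimum effective dose (oral, given 1 h before the first daily trial, 4 days of 3 trials) divided by the Vogel punished drinking minimum effective dose.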

Plasma [17] = assay: Plasma concentration in Wistar rat at 30 mg/kg, ip administered as single dose; type: ADME, organism-based; conditions: in vivo
Summary of the method: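 Rats dosed i.p. at 30 mg/kg. Plasma level was taken about 45 min after dosing, at the end of the Vogel session.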

Sequence of Metabotropic glutamate receptor 5 (Rattus norvegicus) (P31424 21-1203 limits assumed): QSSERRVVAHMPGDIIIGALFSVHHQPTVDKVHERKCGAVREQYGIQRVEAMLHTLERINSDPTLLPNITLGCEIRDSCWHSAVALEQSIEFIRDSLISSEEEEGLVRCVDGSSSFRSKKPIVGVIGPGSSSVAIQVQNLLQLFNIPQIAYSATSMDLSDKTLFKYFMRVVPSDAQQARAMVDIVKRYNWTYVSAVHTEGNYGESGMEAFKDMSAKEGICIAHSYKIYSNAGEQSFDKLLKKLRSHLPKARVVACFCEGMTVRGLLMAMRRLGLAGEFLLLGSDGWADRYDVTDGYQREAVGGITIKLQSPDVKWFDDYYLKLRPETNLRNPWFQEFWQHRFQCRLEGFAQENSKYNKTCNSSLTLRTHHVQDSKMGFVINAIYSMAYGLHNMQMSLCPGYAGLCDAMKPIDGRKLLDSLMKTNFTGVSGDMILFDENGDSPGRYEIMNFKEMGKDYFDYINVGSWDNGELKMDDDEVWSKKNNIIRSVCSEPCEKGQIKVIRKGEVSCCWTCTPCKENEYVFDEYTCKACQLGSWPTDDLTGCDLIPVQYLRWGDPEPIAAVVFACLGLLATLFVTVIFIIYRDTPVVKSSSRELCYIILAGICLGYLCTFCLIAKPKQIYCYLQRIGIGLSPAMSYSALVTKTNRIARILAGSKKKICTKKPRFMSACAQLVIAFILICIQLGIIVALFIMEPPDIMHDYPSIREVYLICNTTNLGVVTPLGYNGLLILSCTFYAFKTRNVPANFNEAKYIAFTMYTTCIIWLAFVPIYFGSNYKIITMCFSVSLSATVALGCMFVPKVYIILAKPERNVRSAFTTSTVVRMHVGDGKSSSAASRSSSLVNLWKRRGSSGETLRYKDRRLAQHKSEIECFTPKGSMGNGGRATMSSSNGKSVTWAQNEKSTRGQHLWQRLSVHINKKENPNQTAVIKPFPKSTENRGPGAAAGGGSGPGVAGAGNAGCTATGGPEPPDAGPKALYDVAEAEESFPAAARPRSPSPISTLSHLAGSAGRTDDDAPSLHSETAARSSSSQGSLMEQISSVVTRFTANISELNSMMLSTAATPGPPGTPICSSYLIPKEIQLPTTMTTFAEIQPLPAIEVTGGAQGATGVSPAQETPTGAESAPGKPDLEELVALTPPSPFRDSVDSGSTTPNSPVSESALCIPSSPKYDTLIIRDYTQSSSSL
Sequence of Metabotropic glutamate receptor 5 (Homo sapiens, UniProt P41594) (P41594 whole entry): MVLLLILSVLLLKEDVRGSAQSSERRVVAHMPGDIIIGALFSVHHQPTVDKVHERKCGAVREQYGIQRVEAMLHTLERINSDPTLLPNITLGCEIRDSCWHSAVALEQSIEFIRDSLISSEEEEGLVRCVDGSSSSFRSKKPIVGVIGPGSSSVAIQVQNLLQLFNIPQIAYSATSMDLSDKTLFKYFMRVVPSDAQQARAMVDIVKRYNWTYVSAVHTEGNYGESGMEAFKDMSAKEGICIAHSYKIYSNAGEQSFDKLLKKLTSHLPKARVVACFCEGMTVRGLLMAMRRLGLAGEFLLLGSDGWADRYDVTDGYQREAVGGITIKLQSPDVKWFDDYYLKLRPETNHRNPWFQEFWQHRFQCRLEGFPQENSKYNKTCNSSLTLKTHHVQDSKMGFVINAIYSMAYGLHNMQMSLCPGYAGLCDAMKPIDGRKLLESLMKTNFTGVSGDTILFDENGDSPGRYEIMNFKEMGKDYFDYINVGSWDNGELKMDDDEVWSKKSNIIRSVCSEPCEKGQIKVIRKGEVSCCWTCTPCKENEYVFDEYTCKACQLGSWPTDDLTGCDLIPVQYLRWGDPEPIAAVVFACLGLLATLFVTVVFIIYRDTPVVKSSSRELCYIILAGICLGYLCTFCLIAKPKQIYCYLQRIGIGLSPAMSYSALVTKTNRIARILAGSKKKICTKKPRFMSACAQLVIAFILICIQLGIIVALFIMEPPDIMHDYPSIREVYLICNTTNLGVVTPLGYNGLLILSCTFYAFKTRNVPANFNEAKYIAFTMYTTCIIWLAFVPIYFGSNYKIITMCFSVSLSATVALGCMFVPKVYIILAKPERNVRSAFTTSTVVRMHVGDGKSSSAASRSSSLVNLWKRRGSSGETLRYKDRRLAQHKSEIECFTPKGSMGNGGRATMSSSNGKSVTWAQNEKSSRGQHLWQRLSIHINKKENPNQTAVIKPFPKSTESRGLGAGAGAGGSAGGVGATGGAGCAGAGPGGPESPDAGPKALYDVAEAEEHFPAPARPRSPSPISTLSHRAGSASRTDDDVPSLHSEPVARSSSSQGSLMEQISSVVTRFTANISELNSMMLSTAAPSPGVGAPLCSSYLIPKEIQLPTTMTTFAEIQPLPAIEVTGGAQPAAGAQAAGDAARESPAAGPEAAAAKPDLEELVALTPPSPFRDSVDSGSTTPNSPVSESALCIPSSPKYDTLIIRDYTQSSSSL
Sequence of Metabotropic glutamate receptor 5 (Rattus norvegicus, UniProt P31424) (P31424 whole entry): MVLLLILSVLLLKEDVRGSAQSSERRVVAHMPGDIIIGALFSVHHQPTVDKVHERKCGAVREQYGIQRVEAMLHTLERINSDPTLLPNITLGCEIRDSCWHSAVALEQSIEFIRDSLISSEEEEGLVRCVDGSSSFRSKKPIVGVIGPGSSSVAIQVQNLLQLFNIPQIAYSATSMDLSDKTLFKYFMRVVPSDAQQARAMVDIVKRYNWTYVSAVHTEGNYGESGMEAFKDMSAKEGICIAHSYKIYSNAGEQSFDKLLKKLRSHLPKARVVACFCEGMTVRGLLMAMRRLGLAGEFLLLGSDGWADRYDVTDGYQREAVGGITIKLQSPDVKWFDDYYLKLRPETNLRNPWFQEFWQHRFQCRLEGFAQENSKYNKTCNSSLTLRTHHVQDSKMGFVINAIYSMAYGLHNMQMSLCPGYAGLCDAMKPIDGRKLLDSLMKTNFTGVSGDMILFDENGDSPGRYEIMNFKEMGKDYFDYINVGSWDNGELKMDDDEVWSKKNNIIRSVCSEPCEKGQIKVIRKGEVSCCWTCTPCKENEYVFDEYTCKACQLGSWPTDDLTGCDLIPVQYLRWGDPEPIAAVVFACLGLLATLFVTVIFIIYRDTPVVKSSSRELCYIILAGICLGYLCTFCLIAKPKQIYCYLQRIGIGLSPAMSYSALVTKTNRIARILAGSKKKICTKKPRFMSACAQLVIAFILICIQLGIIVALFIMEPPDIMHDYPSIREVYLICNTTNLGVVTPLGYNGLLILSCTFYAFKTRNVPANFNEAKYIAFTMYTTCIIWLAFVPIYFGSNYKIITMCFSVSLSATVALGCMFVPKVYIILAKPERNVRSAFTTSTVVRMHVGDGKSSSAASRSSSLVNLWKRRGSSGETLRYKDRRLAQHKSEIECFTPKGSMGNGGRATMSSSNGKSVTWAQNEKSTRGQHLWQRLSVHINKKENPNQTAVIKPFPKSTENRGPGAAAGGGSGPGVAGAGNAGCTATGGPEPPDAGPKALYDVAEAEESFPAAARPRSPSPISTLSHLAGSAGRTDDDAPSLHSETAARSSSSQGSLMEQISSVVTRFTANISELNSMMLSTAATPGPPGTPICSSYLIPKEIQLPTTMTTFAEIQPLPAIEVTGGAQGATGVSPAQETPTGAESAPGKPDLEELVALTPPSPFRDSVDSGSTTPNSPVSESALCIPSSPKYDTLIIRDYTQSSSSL

Structure (SMILES) | CLint (Liver [1]) [mL/min/g] | CLint (Liver [2]) [mL/min/g] | inhibition [3] [%] | IC50 [5] [nM] | minimal effective dose (Rattus norvegicus [6]) [mg/kg] | minimal effective dose (Rattus norvegicus [7]) [mg/kg] | Ki [8] [nM] | other results
O=S(=O)(c1ccc(F)cc1)c1cnc2cc(Cl)c(F)cc2c1-c1ccc(Cl)cc1 | 0.01 | 0.57 | 48 | – | – | – | – | –
O=S(=O)(c1ccc(F)cc1)c1cnc2c(F)cc(Cl)cc2c1-c1ccc(Cl)cc1 | 0.01 | 0.09 | 19 | – | – | – | – | –
O=S(=O)(c1cc(Cl)cc(Cl)c1)c1cnc2cc(F)ccc2c1-c1ccc(F)cc1 | 0.18 | 1.15 | – | 25 | > 30 | – | – | concentration at 1.25 h [4]: 165 nM
Cc1cccc(C#Cc2ccccc2)n1 | 1.61 | 0.19 | – | – | 3 | 3 | – | –
O=S(=O)(c1ccc(F)c(F)c1)c1cnc2cc(F)ccc2c1-c1ccc(Cl)cc1 | 0.01 | 1.41 | – | 22 | 10 | 10 | 17.1 | –
O=S(=O)(c1ccc(F)cc1)c1cnc2ccc(Cl)cc2c1-c1ccc(Cl)cc1 | 0.01 | 0.2 | 58.3 | – | – | – | – | –
CN1C(=O)CN=C(c2ccccc2)c2cc(Cl)ccc21 [DIAZEPAM] | – | – | – | – | – | 2.5 | – | ED50 (Rattus norvegicus [9]): 7.8 mg/kg; ED50 (Rattus norvegicus [10]): 9.7 mg/kg; minimal effective dose (Rattus norvegicus [11]): > 10 mg/kg
O=S(=O)(c1cccc(F)c1)c1cnc2c(F)cccc2c1-c1ccc(F)cc1 | 0.19 | 0.2 | – | 69 | 30 | – | 31.6 | concentration at 0.75 h [12]: 1210 nM
O=S(=O)(c1ccc(F)c(F)c1)c1cnc2c(F)cccc2c1-c1ccc(Cl)cc1 | 0.28 | 0.2 | – | 13 | 3 | > 30 | – | concentration (Plasma [13]): 196 nM; concentration at 0.75 h [12]: 59.7 nM
N#Cc1ccc2ncc(S(=O)(=O)c3ccc(F)cc3)c(-c3ccc(Cl)cc3)c2c1 | 0.01 | 0.04 | 39.7 | – | – | – | – | –
O=S(=O)(c1cc(Cl)cc(Cl)c1)c1cnc2cc(F)ccc2c1-c1cccc(F)c1 | 0.41 | 1.53 | – | 35 | 30 | – | 10.7 | concentration at 0.75 h [12]: 90.6 nM
O=S(=O)(c1ccc(F)c(Cl)c1)c1cnc2cc(F)ccc2c1-c1ccc(Cl)cc1 | 0.39 | 0.45 | – | 27 | 30 | 3 to 10 | 8.3 | Activity (Rattus norvegicus [14]): Toxic; concentration (Plasma [13]): 866 nM; TI (Rattus norvegicus [15]): 3.9; TI (Rattus norvegicus [16]): 10; concentration at 0.75 h [12]: 373 nM
O=S(=O)(c1cc(F)cc(F)c1)c1cnc2cc(F)ccc2c1-c1cccc(F)c1 | 0.06 | 1.8 | – | 74 | > 30 | – | 32.6 | concentration (Plasma [17]): 63 nM
N#Cc1ccc2c(-c3ccc(Cl)cc3)c(S(=O)(=O)c3ccc(F)cc3)cnc2c1 | 0.01 | 0.01 | 8.7 | – | – | – | – | –
